Most compounds without a hit are left out; they make up all but 2% or so of the library.
CSN deneddyl inh – CSN deneddylation inhibition | inhibition, % at 12.5 µM | AID 651999 | Q92905 | Purified CSN, SCF-Nedd8-OG deneddylation, fluorescence polarization | 0.38% of 360,000 active;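 active means pattern-corrected inhibition above about 35%, with an unprinted fluorescence ratio check between 0.5 and 1.5, limit read from the data, passing the limit was not always enough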;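 further: 0% = enzyme with substrate and 100% = substrate without enzyme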
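test system = HEK293T-derived human Csn5 enzyme | amount = 0.24 nM Csn5 enzyme, final concentration | medium = Tris/NaCl/DTT buffer, pH 7.5 | schedule = 90 min reaction at room temperature | signal = FP | evaluation = inhibition of Csn5 cleavage, % | compound dosing = single dose of 12.5 µM compound with 0.25% DMSO | probe or stimulus = 10 nM SCFSkp2-Nedd8OG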
SUMO1 PPI mod – SUMO1-SIM interaction modulation. P63165. inhibition, % at 20 µM. 0.33% of 360,000 active. SUMO1 binding to a labelled peptide, TR-FRET, 1 h; in the data active means inhibition above about 37%
Target sequence (P63165 whole entry, looked up): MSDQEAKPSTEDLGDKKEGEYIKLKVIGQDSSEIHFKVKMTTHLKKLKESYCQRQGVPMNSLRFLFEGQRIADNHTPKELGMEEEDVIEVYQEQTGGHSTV
DNMT1 inh – blocks human DNA methyltransferase DNMT1; DNMT1 molecular beacon, Hinp1I cleavage, fluorescence; inhibition (reported as % activation of signal), % at 10 µM; P26358; 0.83% of 360,000 active; AID 588458; in the data active means inhibition above about 50%
Scp1 inh – Scp-1 (human) phosphatase inhibition | Q9GZU7 | Recombinant Scp1, phosphopeptide, malachite green phosphate absorbance | inhibition, % at 20 µM | 0.88% of 340,000 active | AID 493091;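 active means inhibition above about 50% at 20 µM, limit read from the data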;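 further: plate controls were DMSO wells with enzyme for no effect and wells lacking enzyme for full effect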
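Assay system: SCP-1 catalytic fragment, aa 76-261 | Buffer or medium: Tris acetate buffer pH 5.5 with MgCl2 and Tween-20 | Compound: One concentration, 20 µM, with 1.0% DMSO | Also added: Phospho 17-mer peptide substrate | Signal: Absorbance at 630 nm | Incubation: 45 min enzyme reaction at room temperature | Measure: % inhibition of SCP-1 phosphate liberation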
STEP inh – blocks human striatal-enriched tyrosine phosphatase; inhibition, % at 20 µM; recombinant STEP, OMFP fluorogenic substrate, fluorescence; 0.25% of 360,000 active; P54829;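 active means inhibition at 20 µM, scaled per plate between control wells, above about 37%, limit read from the data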;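 further: 0% = DMSO with enzyme and substrate and 100% = substrate only without enzyme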
Target sequence (P54829 whole entry, looked up): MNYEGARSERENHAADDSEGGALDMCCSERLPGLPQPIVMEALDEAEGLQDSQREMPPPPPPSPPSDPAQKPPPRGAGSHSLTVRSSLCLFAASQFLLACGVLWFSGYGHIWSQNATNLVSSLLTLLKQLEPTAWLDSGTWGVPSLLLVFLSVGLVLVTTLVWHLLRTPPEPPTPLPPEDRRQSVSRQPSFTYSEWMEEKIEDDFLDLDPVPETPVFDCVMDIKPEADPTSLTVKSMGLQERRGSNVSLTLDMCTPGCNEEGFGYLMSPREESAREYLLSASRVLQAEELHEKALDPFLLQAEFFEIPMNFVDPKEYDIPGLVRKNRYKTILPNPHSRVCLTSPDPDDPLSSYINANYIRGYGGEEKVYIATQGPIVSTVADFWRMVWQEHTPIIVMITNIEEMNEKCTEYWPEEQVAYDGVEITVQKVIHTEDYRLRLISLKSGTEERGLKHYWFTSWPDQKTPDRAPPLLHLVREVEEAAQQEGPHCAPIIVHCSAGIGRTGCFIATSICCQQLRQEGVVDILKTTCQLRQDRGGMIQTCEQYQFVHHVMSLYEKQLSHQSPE
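material = STEP tyrosine phosphatase | reagent = fluorogenic phosphatase substrate OMFP at 25 µM final | doses = single compound dose of 20 µM, 1% DMSO final | schedule = 20 min reaction, room temperature, in the dark | measured by = fluorescence, 480/540 nm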
LMPTP inh – LMPTP (human) inhibition; inhibition, % at 20 µM; P24666; 0.22% of 360,000 active; recombinant LMPTP-A, OMFP fluorogenic substrate, fluorescence intensity; AID 651560;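 active means compounds that cut the enzyme signal by at least half of the control window in the single-dose screen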;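 further: plate controls were DMSO wells with enzyme plus substrate for no effect and substrate without enzyme for full effect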
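Test system – LMPTP-A enzyme · Amount – LMPTP-A at 0.625 nM final in the reaction · Buffer or medium – Bis-Tris pH 6.0, DTT, detergent · Reagent – OMFP 400 µM · Doses – single 20 µM dose · Schedule – reaction 50 min, room temperature, dark · Detection – fluorescence intensity of OMFP turnover product · Evaluation – percent inhibition versus substrate-only and uninhibited controls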
* marks the source's active call; other numbers are inactive results.

For CC(=O)c1cccc(NC(=O)c2cccc(N3C(=O)c4ccccc4C3=O)c2)c1 the results were CSN deneddyl inh 10, SUMO1 PPI mod 61*, DNMT1 inh 0, Scp1 inh 49, STEP inh 6 and LMPTP inh 3.
For O=C(O)CCCC(=O)Nc1ccccc1C(=O)N1CCOCC1 the results were CSN deneddyl inh -2, SUMO1 PPI mod -1, DNMT1 inh 3, Scp1 inh -1, STEP inh 0 and LMPTP inh 0.
Screening NC(=O)C1=C(N=C2CCCCC2)CCCC1 returned CSN deneddyl inh 53*, SUMO1 PPI mod 2, DNMT1 inh 3, Scp1 inh -5, STEP inh 4 and LMPTP inh -1.
For O=[N+]([O-])/C=C1\C=CC=CN1Cc1ccc(Cl)cc1 the results were CSN deneddyl inh 3, SUMO1 PPI mod -16, DNMT1 inh 3, Scp1 inh -7, STEP inh 3 and LMPTP inh -2.
For C#CCOCCOCCOCCNc1nc(N2CCN(C(=O)[C@H](CCCCN)n3cc(CN)nn3)CC2)nc(N2CCN(C(=O)[C@H](CCCCN)n3cc([C@@H](N)[C@H](C)CC)nn3)CC2)n1 the results were CSN deneddyl inh 99*, SUMO1 PPI mod -190, DNMT1 inh -181, Scp1 inh -1, STEP inh 0 and LMPTP inh -9.
Screening Nc1ccc2nc(CCCCCCc3nc4ccc(N)cc4[nH]3)[nH]c2c1 returned CSN deneddyl inh -1, SUMO1 PPI mod 0, DNMT1 inh -15, Scp1 inh 14, STEP inh 3 and LMPTP inh 68*.
Screening CN(C)c1ccc(C=c2c3ccccc3n3c2cc(-c2ccccc2)[n+]3C)cc1 returned CSN deneddyl inh 24, SUMO1 PPI mod -61, DNMT1 inh 29, Scp1 inh 10, STEP inh 11 and LMPTP inh 89*.
Screening N=C1S/C(=C\c2cccc3ccccc23)C(=O)N1c1ccc(F)cc1 returned CSN deneddyl inh 0, SUMO1 PPI mod 2, DNMT1 inh 46, Scp1 inh 1, STEP inh 4 and LMPTP inh 2.
For O=C(NNC(=O)c1ccc(Br)s1)c1cccc(Cl)c1 the results were CSN deneddyl inh -4, SUMO1 PPI mod 4, DNMT1 inh 8, Scp1 inh -2, STEP inh 2 and LMPTP inh 1.
`CCOC(=O)C1=C(C)N=c2s/c(=C\c3cccn3C)c(=O)n2C1c1cccc(OC)c1OC` (stereo not drawn) gave CSN deneddyl inh 46*, SUMO1 PPI mod -20, DNMT1 inh -8, Scp1 inh 0, STEP inh 2 and LMPTP inh 7.
`Nc1ccc2ncccc2c1N` gave CSN deneddyl inh 9, SUMO1 PPI mod 45*, DNMT1 inh -6, Scp1 inh -4, STEP inh 0 and LMPTP inh 8.
`CC1(C(=O)NS(=O)(=O)c2cccc(OC(F)F)c2)CCN1C(=O)CC(c1ccccc1)c1ccccc1` (stereo not drawn) gave CSN deneddyl inh -2, SUMO1 PPI mod 0, DNMT1 inh -3, STEP inh -2 and LMPTP inh -2.
For COc1ccc(Cl)cc1Nc1nc(-c2sc(NC(=O)C(C)(C)C)nc2C)cs1 the results were CSN deneddyl inh 11, SUMO1 PPI mod 87*, DNMT1 inh -44, Scp1 inh 2, STEP inh 1 and LMPTP inh 2.
For CN(C)c1ccc(/C=C2/SC(=O)N(CCN=C3NS(=O)(=O)c4ccccc43)C2=O)cc1 the results were CSN deneddyl inh 4, SUMO1 PPI mod 41*, DNMT1 inh -26, Scp1 inh -3, STEP inh -1 and LMPTP inh 1.
`COc1cc(C(C)=O)ccc1OCC(=O)N1CCc2ccccc2C1` gave CSN deneddyl inh 92*, SUMO1 PPI mod 5, DNMT1 inh -3, Scp1 inh 3, STEP inh -1 and LMPTP inh 0.
Screening Cc1cccc(C)c1NC(=O)CSCC(=O)O returned CSN deneddyl inh -3, SUMO1 PPI mod -2, DNMT1 inh 1, Scp1 inh -3, STEP inh -4 and LMPTP inh 0.
Screening O=C(CN1CCN(S(=O)(=O)c2ccc(F)cc2)CC1)c1ccc(O)c(O)c1 returned CSN deneddyl inh -9, SUMO1 PPI mod -2, DNMT1 inh 2, Scp1 inh -2, STEP inh 2 and LMPTP inh 66*.
Screening COc1ccc(Nc2ccnc3ccccc23)cc1 returned CSN deneddyl inh -4, SUMO1 PPI mod -14, DNMT1 inh 0, Scp1 inh -1, STEP inh 1 and LMPTP inh 56*.
For COc1ccc(S(=O)(=O)N2CCN(CC(=O)c3ccc(O)c(O)c3)CC2)cc1 the results were CSN deneddyl inh 1, SUMO1 PPI mod -2, DNMT1 inh 3, Scp1 inh -5, STEP inh 2 and LMPTP inh 70*.
CCCNc1c(NS(=O)(=O)c2ccc3c(c2)CCCC3)c(=O)oc2ccccc12 was read as CSN deneddyl inh -1, SUMO1 PPI mod 2, DNMT1 inh 3, Scp1 inh -1, STEP inh 0 and LMPTP inh 1.
For O=C(Nc1ccccc1)NN(C(=O)CCl)c1ccccc1 the results were CSN deneddyl inh 5, SUMO1 PPI mod 70*, DNMT1 inh 8, Scp1 inh -1, STEP inh -2 and LMPTP inh -2.
For CCCCc1c(O)c2ccccc2n(CCCC)c1=O the results were CSN deneddyl inh -2, SUMO1 PPI mod 6, DNMT1 inh -2, Scp1 inh -6, STEP inh -4 and LMPTP inh 0.
For CCOC(=O)N1CCN(C(=O)c2ccc3c(=O)n(CCc4ccccc4)c(=S)[nH]c3c2)CC1 the results were CSN deneddyl inh 1, SUMO1 PPI mod 0, DNMT1 inh -6, Scp1 inh -5, STEP inh -1 and LMPTP inh 0.
For CCCCn1c(N)c(N(CC(C)C)C(=O)CSCC(=O)Nc2ccc(OC)cc2)c(=O)[nH]c1=O the results were CSN deneddyl inh -5, SUMO1 PPI mod 2, DNMT1 inh 0, Scp1 inh -3, STEP inh -1 and LMPTP inh 0.
For CC(=O)N1CCN(c2ccc(NC(=O)c3cc4ccccc4o3)cc2)CC1 the results were CSN deneddyl inh -2, SUMO1 PPI mod -2, DNMT1 inh -1, Scp1 inh -4, STEP inh 6 and LMPTP inh 0.
Screening CC1=C(C(=O)N(C)C)CC(CC(=O)NCC2CCCCC2)C(=O)N1Cc1ccccc1 (stereo not drawn) returned CSN deneddyl inh -1, SUMO1 PPI mod 0, DNMT1 inh 5, STEP inh -3 and LMPTP inh -2.

Screens from PubChem.
